Assays:
Plasmodium falciparum [1] = assay: Antiplasmodial activity against chloroquine-sensitive asexual erythrocytic stage of Plasmodium falciparum NF54 assessed as parasite growth inhibition by parasite lactate dehydrogenase assay; format: functional, organism-based
How it was run: (§1)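 Asexual erythrocytic cultures were maintained continuously by a modified Trager–Jensen method. Samples came from 20 mg/mL DMSO stocks and were serially diluted 2-fold in complete medium over 10 concentrations, from 100 µg/mL down to 0.20 µg/mL; some started at 1000 µg/mL. Reference drugs started at 100 ng/mL. Read-out was modified pLDH. IC50 came from full dose-response curves, run in triplicate on two occasions.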

Plasmodium falciparum [2] = assay: Antiplasmodial activity against chloroquine-resistant asexual erythrocytic stage of Plasmodium falciparum Dd2 assessed as parasite growth inhibition by parasite lactate dehydrogenase assay; format: functional, organism-based; how it was run: as §1
Plasmodium falciparum [3] = assay: Resistance index, ratio of IC50 for chloroquine-resistant asexual erythrocytic stage of Plasmodium falciparum Dd2 to IC50 for chloroquine-sensitive asexual erythrocytic stage of Plasmodium falciparum NF54; format: functional
Plasmodium falciparum [4] = assay: Potency index, ratio of chloroquine IC50 to compound IC50 for chloroquine-resistant asexual erythrocytic stage of Plasmodium falciparum Dd2

## CCN(CC)CCCn1cc(CNc2ccnc3cc(Cl)ccc23)nn1
Plasmodium falciparum [1]
  IC50: 5330 nM
Plasmodium falciparum [2]
  IC50: 1980 nM
Plasmodium falciparum [3]
  Ratio IC50: 2.7

## CN(CCn1cc(CNc2ccnc3cc(Cl)ccc23)nn1)c1ccccc1
Plasmodium falciparum [1]
  IC50: 492 nM
Plasmodium falciparum [2]
  IC50: 380 nM
Plasmodium falciparum [3]
  Ratio IC50: 1.3

## C[C@H]1[C@H](OC(=O)CCC(=O)O)O[C@@H]2O[C@@]3(C)CC[C@H]4[C@H](C)CC[C@@H]1[C@@]24OO3 [ARTESUNATE]
Plasmodium falciparum [1]
  IC50: < 5.2 nM
Plasmodium falciparum [2]
  IC50: 24.2 nM
Plasmodium falciparum [3]
  Ratio IC50: 4.6

## Clc1ccc2c(NCc3cn(CCCN4CCOCC4)nn3)ccnc2c1
Plasmodium falciparum [1]
  IC50: 261 nM
Plasmodium falciparum [2]
  IC50: 77.7 nM
Plasmodium falciparum [3]
  Ratio IC50: 3.3

## Clc1ccc2c(NCc3cn(CCCN(Cc4ccccc4)Cc4ccccc4)nn3)ccnc2c1
Plasmodium falciparum [1]
  IC50: 2240 nM
Plasmodium falciparum [2]
  IC50: 114 nM
Plasmodium falciparum [3]
  Ratio IC50: 20

## CN(CCCn1cc(CNc2ccnc3cc(Cl)ccc23)nn1)c1ccccc1
Plasmodium falciparum [1]
  IC50: 305 nM
Plasmodium falciparum [2]
  IC50: 165 nM
Plasmodium falciparum [3]
  Ratio IC50: 1.8

## CN(CCn1cc(CNc2ccnc3cc(Cl)ccc23)nn1)Cc1ccccc1
Plasmodium falciparum [1]
  IC50: 216 nM
Plasmodium falciparum [2]
  IC50: 151 nM
Plasmodium falciparum [3]
  Ratio IC50: 1.4

## Clc1ccc2c(NCc3cn(CCN4CCOCC4)nn3)ccnc2c1
Plasmodium falciparum [1]
  IC50: 1760 nM
Plasmodium falciparum [2]
  IC50: 1300 nM
Plasmodium falciparum [3]
  Ratio IC50: 1.4

## Clc1ccc2c(NCc3cn(CCN(Cc4ccccc4)Cc4ccccc4)nn3)ccnc2c1
Plasmodium falciparum [1]
  IC50: 140 nM
Plasmodium falciparum [2]
  IC50: 78.6 nM
Plasmodium falciparum [4]
  Ratio IC50: 3
Plasmodium falciparum [3]
  Ratio IC50: 0.6

## CN(CCCn1cc(CNc2ccnc3cc(Cl)ccc23)nn1)Cc1ccccc1
Plasmodium falciparum [1]
  IC50: 15 nM
Plasmodium falciparum [2]
  IC50: 50.8 nM
Plasmodium falciparum [4]
  Ratio IC50: 3
Plasmodium falciparum [3]
  Ratio IC50: 3.4

## Clc1ccc2c(NCc3cn(CCCN4CCCCC4)nn3)ccnc2c1
Plasmodium falciparum [1]
  IC50: 123 nM
Plasmodium falciparum [2]
  IC50: 8.9 nM
Plasmodium falciparum [3]
  Ratio IC50: 14

## Clc1ccc2c(NCc3cn(CCCN4CCCC4)nn3)ccnc2c1
Plasmodium falciparum [1]
  IC50: 149 nM
Plasmodium falciparum [2]
  IC50: 18.4 nM
Plasmodium falciparum [3]
  Ratio IC50: 8.1

## Clc1ccc2c(NCc3cn(CCCN4c5ccccc5CCc5ccccc54)nn3)ccnc2c1
Plasmodium falciparum [1]
  IC50: 64.3 nM
Plasmodium falciparum [2]
  IC50: 74.1 nM
Plasmodium falciparum [4]
  Ratio IC50: 3
Plasmodium falciparum [3]
  Ratio IC50: 1.2

## Clc1ccc2c(NCc3cn(CCN4CCCC4)nn3)ccnc2c1
Plasmodium falciparum [1]
  IC50: 16.2 nM
Plasmodium falciparum [2]
  IC50: 69.3 nM
Plasmodium falciparum [4]
  Ratio IC50: 3
Plasmodium falciparum [3]
  Ratio IC50: 4.3

## CCN(CC)CCn1cc(CNc2ccnc3cc(Cl)ccc23)nn1
Plasmodium falciparum [1]
  IC50: 9.8 nM
Plasmodium falciparum [2]
  IC50: 53.5 nM
Plasmodium falciparum [4]
  Ratio IC50: 3
Plasmodium falciparum [3]
  Ratio IC50: 5.5

## Clc1ccc2c(NCc3cn(CCN4CCCCC4)nn3)ccnc2c1
Plasmodium falciparum [1]
  IC50: 10.2 nM
Plasmodium falciparum [2]
  IC50: 51.6 nM
Plasmodium falciparum [4]
  Ratio IC50: 3
Plasmodium falciparum [3]
  Ratio IC50: 5.1

— ChEMBL document CHEMBL3596109, “In vitro antiplasmodial activity of triazole-linked chloroquinoline derivatives synthesized from 7-chloro-N-(prop-2-yn-1-yl)quinolin-4-amine” (Bioorg Med Chem, 2015)
